Experimental data as given in the M2OR odorant receptor database.

Columns and labels:
Conditions in all cases: stereoisomer not certain
OR51D1 (Homo sapiens) = biological target: T1, OR51D1 (Homo sapiens) (UniProt Q8NGF3)
T1 sequence (whole entry): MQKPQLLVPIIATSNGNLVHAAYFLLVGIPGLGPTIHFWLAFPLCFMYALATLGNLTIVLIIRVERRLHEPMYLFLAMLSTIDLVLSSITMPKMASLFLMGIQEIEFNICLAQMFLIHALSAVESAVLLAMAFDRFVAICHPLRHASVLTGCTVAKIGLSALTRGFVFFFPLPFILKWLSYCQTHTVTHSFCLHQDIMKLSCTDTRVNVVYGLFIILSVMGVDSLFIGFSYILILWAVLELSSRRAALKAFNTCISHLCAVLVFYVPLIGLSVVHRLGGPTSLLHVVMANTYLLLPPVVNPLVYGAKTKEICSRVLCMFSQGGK
Method in brief: (§1)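 Whether a receptor–molecule pair is responsive (active) rests on the original authors' judgment that its measured signal was statistically different from baseline. Pairs without that judgment are non-responsive (inactive). Sources used varied assay methods, commonly transient luciferase assays in mammalian cell lines.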

OR51E1 (Homo sapiens) [1] = biological target: T2, OR51E1 (Homo sapiens) (UniProt Q8TCB6)
T2 sequence (whole entry): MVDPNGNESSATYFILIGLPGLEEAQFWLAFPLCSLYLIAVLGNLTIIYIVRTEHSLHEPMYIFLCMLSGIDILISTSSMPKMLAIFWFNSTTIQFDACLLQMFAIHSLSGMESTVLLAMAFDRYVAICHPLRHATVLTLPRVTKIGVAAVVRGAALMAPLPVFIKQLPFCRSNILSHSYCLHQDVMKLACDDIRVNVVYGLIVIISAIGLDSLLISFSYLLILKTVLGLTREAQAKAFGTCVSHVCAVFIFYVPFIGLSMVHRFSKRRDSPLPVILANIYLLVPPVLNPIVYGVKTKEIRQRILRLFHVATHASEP
Method in brief: as §1

OR51E2 (Homo sapiens) = biological target: T3, OR51E2 (Homo sapiens) (UniProt Q9H255)
T3 sequence (whole entry): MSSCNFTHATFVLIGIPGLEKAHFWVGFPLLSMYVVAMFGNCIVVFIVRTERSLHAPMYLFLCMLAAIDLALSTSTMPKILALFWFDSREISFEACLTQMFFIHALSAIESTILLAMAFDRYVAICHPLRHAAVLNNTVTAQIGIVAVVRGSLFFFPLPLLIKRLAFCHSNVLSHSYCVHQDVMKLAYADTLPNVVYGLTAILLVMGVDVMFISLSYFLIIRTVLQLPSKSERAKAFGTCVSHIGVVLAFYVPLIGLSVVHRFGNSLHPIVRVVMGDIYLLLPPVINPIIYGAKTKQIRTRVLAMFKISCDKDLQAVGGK
Method in brief: as §1

OR51F1 (Homo sapiens) = biological target: T4, OR51F1 (Homo sapiens) (UniProt A6NGY5)
T4 sequence (whole entry): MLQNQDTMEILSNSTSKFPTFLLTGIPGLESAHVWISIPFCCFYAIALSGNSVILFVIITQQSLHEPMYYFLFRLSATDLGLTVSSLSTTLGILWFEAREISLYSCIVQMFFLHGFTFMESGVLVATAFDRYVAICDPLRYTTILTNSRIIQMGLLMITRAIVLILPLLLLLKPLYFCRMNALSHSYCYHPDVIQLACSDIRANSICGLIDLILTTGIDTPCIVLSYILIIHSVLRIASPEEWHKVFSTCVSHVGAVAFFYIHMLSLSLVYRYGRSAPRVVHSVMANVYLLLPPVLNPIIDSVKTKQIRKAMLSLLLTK
Method in brief: as §1

OR51F2 (Homo sapiens) = biological target: T5, OR51F2 (Homo sapiens) (UniProt Q8NH61)
T5 sequence (whole entry): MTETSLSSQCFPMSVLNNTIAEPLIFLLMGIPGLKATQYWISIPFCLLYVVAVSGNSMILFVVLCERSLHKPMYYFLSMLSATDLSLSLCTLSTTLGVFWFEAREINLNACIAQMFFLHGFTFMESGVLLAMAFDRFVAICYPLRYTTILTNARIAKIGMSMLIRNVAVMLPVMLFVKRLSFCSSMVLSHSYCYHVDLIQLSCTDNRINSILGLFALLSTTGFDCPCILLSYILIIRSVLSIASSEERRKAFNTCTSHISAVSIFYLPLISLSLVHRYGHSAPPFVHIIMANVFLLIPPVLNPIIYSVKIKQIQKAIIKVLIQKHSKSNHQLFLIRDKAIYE
Method in brief: as §1

OR51G1 (Homo sapiens) = biological target: T6, OR51G1 (Homo sapiens) (UniProt Q8NGK1)
T6 sequence (whole entry): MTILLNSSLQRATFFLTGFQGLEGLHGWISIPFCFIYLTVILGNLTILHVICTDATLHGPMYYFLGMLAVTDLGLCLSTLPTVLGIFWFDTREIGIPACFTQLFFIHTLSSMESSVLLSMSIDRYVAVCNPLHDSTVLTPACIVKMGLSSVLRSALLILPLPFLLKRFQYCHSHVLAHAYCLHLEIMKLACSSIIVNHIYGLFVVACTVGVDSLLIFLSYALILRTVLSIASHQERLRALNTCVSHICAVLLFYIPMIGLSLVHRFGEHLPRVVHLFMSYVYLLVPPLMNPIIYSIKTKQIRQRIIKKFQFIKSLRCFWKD
Method in brief: as §1

OR51G2 (Homo sapiens) = biological target: T7, OR51G2 (Homo sapiens) (UniProt Q8NGK0)
T7 sequence (whole entry): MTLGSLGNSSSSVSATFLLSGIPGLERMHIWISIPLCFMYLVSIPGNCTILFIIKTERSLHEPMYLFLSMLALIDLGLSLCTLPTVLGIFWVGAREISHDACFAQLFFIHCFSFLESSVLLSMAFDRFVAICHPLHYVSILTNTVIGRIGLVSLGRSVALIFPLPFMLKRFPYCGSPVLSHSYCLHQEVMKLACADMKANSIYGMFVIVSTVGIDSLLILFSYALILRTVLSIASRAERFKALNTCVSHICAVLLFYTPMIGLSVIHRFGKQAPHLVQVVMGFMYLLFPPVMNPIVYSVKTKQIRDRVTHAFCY
Method in brief: as §1

OR51I1 (Homo sapiens) = biological target: T8, OR51I1 (Homo sapiens) (UniProt Q9H343)
T8 sequence (whole entry): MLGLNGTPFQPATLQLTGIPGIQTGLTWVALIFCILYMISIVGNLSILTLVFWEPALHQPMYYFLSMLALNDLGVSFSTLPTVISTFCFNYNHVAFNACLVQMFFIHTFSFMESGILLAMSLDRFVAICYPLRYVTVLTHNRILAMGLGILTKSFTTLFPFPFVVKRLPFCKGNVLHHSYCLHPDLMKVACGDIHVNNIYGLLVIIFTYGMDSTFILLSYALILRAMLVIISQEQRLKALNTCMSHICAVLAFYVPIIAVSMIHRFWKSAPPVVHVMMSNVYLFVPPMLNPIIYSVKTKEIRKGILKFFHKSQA
Method in brief: as §1

OR51E1 (Homo sapiens) [2] = biological target: T9, OR51E1 (Homo sapiens) (UniProt Q8TCB6); remark: listed apart in the source
T9 sequence (whole entry): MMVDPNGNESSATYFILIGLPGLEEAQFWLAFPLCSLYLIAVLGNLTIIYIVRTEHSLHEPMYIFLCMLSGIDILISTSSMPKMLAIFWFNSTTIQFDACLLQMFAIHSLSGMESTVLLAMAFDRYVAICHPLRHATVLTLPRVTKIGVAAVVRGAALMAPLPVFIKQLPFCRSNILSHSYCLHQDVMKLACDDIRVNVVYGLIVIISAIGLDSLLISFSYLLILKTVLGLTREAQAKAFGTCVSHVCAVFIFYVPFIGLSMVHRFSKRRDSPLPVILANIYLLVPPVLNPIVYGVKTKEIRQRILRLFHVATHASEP
Method in brief: as §1

Measured: odorant receptor agonist call;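 further: active if original authors judged signal statistically different from baseline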

CCC(S)C(C)CO (stereo unspecified)
inactive: OR51D1 (Homo sapiens) | OR51E1 (Homo sapiens) [1] | OR51E2 (Homo sapiens) | OR51F1 (Homo sapiens) | OR51F2 (Homo sapiens) | OR51G1 (Homo sapiens) | OR51G2 (Homo sapiens) | OR51I1 (Homo sapiens)

CCCCCC1CCCC(=O)O1 (stereo unspecified)
inactive: OR51D1 (Homo sapiens) | OR51E1 (Homo sapiens) [1] | OR51E2 (Homo sapiens) | OR51F1 (Homo sapiens) | OR51F2 (Homo sapiens) | OR51G1 (Homo sapiens) | OR51G2 (Homo sapiens) | OR51I1 (Homo sapiens)

CC(=O)OCC=C(C)C
inactive: OR51E1 (Homo sapiens) [1] | OR51E2 (Homo sapiens)

CC(=O)OCc1ccccc1
inactive: OR51E1 (Homo sapiens) [1] | OR51E2 (Homo sapiens)

O=C([O-])CC(O)(CC(=O)O)C(=O)[O-].[H+].[H+]
inactive: OR51E1 (Homo sapiens) [1]

O=C1Cc2ccccc2O1
inactive: OR51E1 (Homo sapiens) [1] | OR51E2 (Homo sapiens)

CCCCCC(=O)C(C)C(C)=O (stereo unspecified)
inactive: OR51D1 (Homo sapiens) | OR51E1 (Homo sapiens) [1] | OR51E2 (Homo sapiens) | OR51F1 (Homo sapiens) | OR51F2 (Homo sapiens) | OR51G1 (Homo sapiens) | OR51G2 (Homo sapiens) | OR51I1 (Homo sapiens)

O=C(c1ccccc1)c1ccccc1
inactive: OR51E1 (Homo sapiens) [1] | OR51E2 (Homo sapiens)

CCCCCCC=CCCC=O
inactive: OR51D1 (Homo sapiens) | OR51E1 (Homo sapiens) [1] | OR51E2 (Homo sapiens) | OR51F1 (Homo sapiens) | OR51F2 (Homo sapiens) | OR51G1 (Homo sapiens) | OR51G2 (Homo sapiens) | OR51I1 (Homo sapiens)

CCCC(S)CCOC(C)=O (stereo unspecified)
inactive: OR51D1 (Homo sapiens) | OR51E1 (Homo sapiens) [2] | OR51E2 (Homo sapiens) | OR51F2 (Homo sapiens) | OR51G1 (Homo sapiens) | OR51G2 (Homo sapiens) | OR51I1 (Homo sapiens)

CCCCCCCCCO
inactive: OR51E1 (Homo sapiens) [1] | OR51E2 (Homo sapiens)

c1ccccc1
inactive: OR51E1 (Homo sapiens) [1] | OR51E2 (Homo sapiens)

O=C([O-])c1ccccc1.[H+]
inactive: OR51E1 (Homo sapiens) [1]

CCCCCCCCCCCCCCCC(=O)[O-].[H+]
inactive: OR51E1 (Homo sapiens) [1]

CCCCCCC(=O)[O-].[H+]
inactive: OR51E1 (Homo sapiens) [1] | OR51E2 (Homo sapiens)

CC(CO)CS (stereo unspecified)
inactive: OR51D1 (Homo sapiens) | OR51E1 (Homo sapiens) [1] | OR51E2 (Homo sapiens) | OR51F1 (Homo sapiens) | OR51F2 (Homo sapiens) | OR51G1 (Homo sapiens) | OR51G2 (Homo sapiens) | OR51I1 (Homo sapiens)

CCCCC(S)C(C)CO (stereo unspecified)
inactive: OR51D1 (Homo sapiens) | OR51E1 (Homo sapiens) [1] | OR51E2 (Homo sapiens) | OR51F1 (Homo sapiens) | OR51F2 (Homo sapiens) | OR51G1 (Homo sapiens) | OR51G2 (Homo sapiens) | OR51I1 (Homo sapiens)

CCC1OC(=O)C(O)=C1C (stereo unspecified)
inactive: OR51D1 (Homo sapiens) | OR51E1 (Homo sapiens) [2] | OR51E2 (Homo sapiens) | OR51F2 (Homo sapiens) | OR51G1 (Homo sapiens) | OR51G2 (Homo sapiens) | OR51I1 (Homo sapiens)

Cc1cnc(C)c(C)n1
inactive: OR51D1 (Homo sapiens) | OR51E1 (Homo sapiens) [2] | OR51E2 (Homo sapiens) | OR51F2 (Homo sapiens) | OR51G1 (Homo sapiens) | OR51G2 (Homo sapiens) | OR51I1 (Homo sapiens)

CCCCC(=O)CC
inactive: OR51E1 (Homo sapiens) [1] | OR51E2 (Homo sapiens)

CCCC(C)C(=O)O (stereo unspecified)
active: OR51E1 (Homo sapiens) [1]

CC1=C(O)C(=O)OC1C (stereo unspecified)
inactive: OR51D1 (Homo sapiens) | OR51E1 (Homo sapiens) [2] | OR51E2 (Homo sapiens) | OR51F2 (Homo sapiens) | OR51G1 (Homo sapiens) | OR51G2 (Homo sapiens) | OR51I1 (Homo sapiens)
